This note sets out measurements from ChEMBL document CHEMBL2439950, “Arylamino methylene bisphosphonate derivatives as bone seeking matrix metalloproteinase inhibitors” (Bioorg Med Chem, 2013).

Data set [1] can be described thus: Cytotoxicity against human HepG2 cells assessed as cell viability at 100 uM after 48 hrs by MTT assay. In kind it is cell-based. Particulars: read-out: Activity. The essentials:
(§1)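 J774 A.1 cells were grown in DMEM and HepG2 in MEM, each with 10% FBS, penicillin, streptomycin and 2 mM L-glutamine, at 37 °C in 5% CO2. Seeded at 1-5·10^4 cells/well with half-log diluted compounds, 1% DMSO final, for 48 h. MTT was added to 0.5 mg/mL final for 3-4 h, solubilized in 50% DMSO/50% EtOH, and read at 570 nm. Background came from Triton X-100 lysed wells, and viability was taken relative to untreated controls.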

Data set [2] in a line: Cytotoxicity against mouse J774A1 cells assessed as cell viability at 100 uM after 48 hrs by MTT assay. It counts as functional. Particulars: J774.A1, 48 h, read-out: Activity. A digest of the protocol:
as §1
For orientation: Tetrazolium assays rely on reduction of a dye to a coloured formazan, in cell work by metabolically active cells.

For data set [3], the system named is Hydroxyapatite. The data set can be described thus: Binding affinity to bone mineral hydroxyapatite assessed as adsorbed level at 100 uM after 2 hrs by UV-spectrophotometric analysis. A digest of the protocol: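 Duplicate 5 ml aliquots of 100 μM bisphosphonic acid in 50 mM Tris-HCl pH 7.5, stirred with 4 mg hydroxyapatite at 37 °C for 2 h. After centrifugation (10 min, 8000 rpm) and 0.22 μm filtration, supernatant absorbance was quantified against calibration lines.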

For data set [4], the target named is Matrix metalloproteinase-14 (Homo sapiens, UniProt P50281). The data set can be described thus: Inhibition of MMP14 catalytic domain (unknown origin) using Mca-Pro-Leu-Gly-Leu-Dpa-Ala-Arg-NH2 as substrate incubated for 30 mins prior to substrate addition measured after 2 to 4 hrs by fluorometric assay. The essentials: (§2)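 Catalytic domains of MMP-8, MMP-9 or MMP-14 were preincubated 30 min at 25 °C with inhibitor (six concentrations, 0.1 nM–100 μM) in 50 mM Tris-HCl pH 7.5, 200 mM NaCl, 1 mM CaCl2, 1 μM ZnCl2, 0.05% Brij-35, 1% DMSO. Substrate was added to 2.5 μM final for 2–4 h at 37 °C, then acetic acid stop. Fluorescence read at 340/405 nm, in triplicate; IC50 fitted from percent inhibition.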

The target in data set [5] is Matrix metalloproteinase-9 (Homo sapiens, UniProt P14780). The data set can be described thus: Inhibition of MMP9 catalytic domain (unknown origin) using Mca-Pro-Leu-Gly-Leu-Dpa-Ala-Arg-NH2 as substrate incubated for 30 mins prior to substrate addition measured after 2 to 4 hrs by fluorometric assay. The essentials:
as §2

Data set [6] has as its target Neutrophil collagenase (Homo sapiens, UniProt P22894). The data set can be described thus: Inhibition of MMP8 catalytic domain (unknown origin) using Mca-Pro-Leu-Gly-Leu-Dpa-Ala-Arg-NH2 as substrate incubated for 30 mins prior to substrate addition measured after 2 to 4 hrs by fluorometric assay. The essentials:
as §2

Data set [7] deals with 72 kDa type IV collagenase (Homo sapiens, UniProt P08253). As to the kind of experiment: Inhibition of APMA-activated recombinant human MMP2 using Mca-Pro-Leu-Gly-Leu-Dpa-Ala-Arg-NH2 as substrate incubated for 30 mins prior to substrate addition measured after 2 to 4 hrs by fluorometric assay. A digest of the protocol: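 Human pro-MMP-2 was activated with 2 mM APMA for 1 h at 37 °C. Enzyme and inhibitor (six concentrations, 0.1 nM–100 μM) were preincubated 30 min at 25 °C in Tris-HCl pH 7.5 buffer with NaCl, CaCl2, ZnCl2, Brij-35 and 1% DMSO. Substrate was added to 2.5 μM final, run 2–4 h at 37 °C, and stopped with 3% acetic acid. Fluorescence read at ex 340/em 405 nm, in triplicate; IC50 from percent inhibition versus no-inhibitor controls.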

In general, IC50 refers to the concentration that inhibits the measured activity by half.

Matrix metalloproteinase-9, sequence (P14780 whole entry, the tested form may be a part): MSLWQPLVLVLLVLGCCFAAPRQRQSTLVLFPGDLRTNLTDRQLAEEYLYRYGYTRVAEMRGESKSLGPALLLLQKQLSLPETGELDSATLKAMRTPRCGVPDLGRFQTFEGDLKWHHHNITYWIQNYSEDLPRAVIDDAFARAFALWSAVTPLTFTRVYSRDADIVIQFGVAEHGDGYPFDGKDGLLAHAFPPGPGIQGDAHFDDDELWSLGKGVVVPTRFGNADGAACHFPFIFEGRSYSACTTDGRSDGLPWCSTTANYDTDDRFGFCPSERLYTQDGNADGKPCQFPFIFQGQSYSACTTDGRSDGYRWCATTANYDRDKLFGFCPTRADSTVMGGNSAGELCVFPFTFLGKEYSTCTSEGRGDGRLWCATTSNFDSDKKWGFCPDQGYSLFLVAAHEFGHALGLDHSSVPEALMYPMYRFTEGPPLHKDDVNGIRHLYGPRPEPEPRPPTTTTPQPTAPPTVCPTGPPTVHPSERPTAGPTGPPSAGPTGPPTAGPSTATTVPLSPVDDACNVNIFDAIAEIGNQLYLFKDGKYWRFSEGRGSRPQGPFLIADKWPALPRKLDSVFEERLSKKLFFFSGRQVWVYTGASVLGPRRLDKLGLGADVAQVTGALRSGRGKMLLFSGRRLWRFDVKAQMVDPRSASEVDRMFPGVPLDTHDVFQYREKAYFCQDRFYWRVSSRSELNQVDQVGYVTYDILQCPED
Neutrophil collagenase, sequence (P22894 whole entry, the tested form may be a part): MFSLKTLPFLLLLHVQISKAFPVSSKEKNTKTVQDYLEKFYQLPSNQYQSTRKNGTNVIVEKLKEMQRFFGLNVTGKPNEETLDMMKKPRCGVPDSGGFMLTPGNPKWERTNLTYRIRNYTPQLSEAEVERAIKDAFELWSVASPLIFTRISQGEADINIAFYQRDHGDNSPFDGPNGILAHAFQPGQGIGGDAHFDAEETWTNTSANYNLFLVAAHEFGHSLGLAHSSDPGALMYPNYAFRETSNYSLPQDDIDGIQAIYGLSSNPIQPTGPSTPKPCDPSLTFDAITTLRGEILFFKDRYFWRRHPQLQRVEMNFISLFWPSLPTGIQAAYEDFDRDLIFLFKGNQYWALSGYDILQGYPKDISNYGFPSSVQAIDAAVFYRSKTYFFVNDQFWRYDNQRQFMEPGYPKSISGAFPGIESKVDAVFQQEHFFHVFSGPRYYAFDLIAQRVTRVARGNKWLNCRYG
72 kDa type IV collagenase, sequence (P08253 whole entry): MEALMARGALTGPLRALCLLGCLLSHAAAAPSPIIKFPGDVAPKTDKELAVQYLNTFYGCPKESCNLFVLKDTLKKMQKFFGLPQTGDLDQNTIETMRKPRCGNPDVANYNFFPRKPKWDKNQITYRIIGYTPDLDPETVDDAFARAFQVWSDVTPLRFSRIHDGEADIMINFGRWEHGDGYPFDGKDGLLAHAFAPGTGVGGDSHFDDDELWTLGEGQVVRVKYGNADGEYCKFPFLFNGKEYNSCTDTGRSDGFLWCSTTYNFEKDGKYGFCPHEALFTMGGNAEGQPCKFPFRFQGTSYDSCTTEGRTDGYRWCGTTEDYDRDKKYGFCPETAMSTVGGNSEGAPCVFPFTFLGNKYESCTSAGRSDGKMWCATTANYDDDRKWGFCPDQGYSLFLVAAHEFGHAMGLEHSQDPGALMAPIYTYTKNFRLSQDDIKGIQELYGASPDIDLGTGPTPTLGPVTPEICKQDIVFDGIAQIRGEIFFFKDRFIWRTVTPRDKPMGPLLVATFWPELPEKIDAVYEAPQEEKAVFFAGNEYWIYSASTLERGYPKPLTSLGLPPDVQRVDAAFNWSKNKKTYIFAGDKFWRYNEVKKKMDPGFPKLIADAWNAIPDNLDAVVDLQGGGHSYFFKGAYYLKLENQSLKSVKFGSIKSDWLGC

Consider `O=P(O)(O)C(Nc1cccc(-c2ccccc2)c1)P(=O)(O)O`, for which the viability at 48 h, 100 µM in data set [1] is 102%. Moreover, in data set [2], the viability at 100 µM came to 49%. Further, the Activity in data set [3] worked out at 66.4%. The IC50 is 40 µM in data set [4], over 100 µM in data set [5], 52 µM in data set [6] and over 100 µM in data set [7].

In the case of `O=P(O)(O)C(Nc1ccc(F)cc1)P(=O)(O)O`, the viability at 48 h, 100 µM in data set [1] came to 94%. The viability at 100 µM in data set [2] was 80.4%. The Activity in data set [3] was 61.2%. Besides, the half-maximal inhibitory concentration (IC50) in data set [4] is over 100 µM; in data set [5], over 100 µM; in data set [6], over 100 µM; in data set [7], 28.2 µM.

On to `O=P(O)(O)C(Nc1cccc(F)c1)P(=O)(O)O`, for which the viability at 48 h, 100 µM in data set [1] came to 70%. In data set [2], the viability at 100 µM amounted to 84%. For the same compound, in data set [3], the Activity stood at 63.6%. For the same compound, the IC50 in data set [4] was over 100 µM; in data set [5], over 100 µM; in data set [6], over 100 µM; in data set [7] it was 42 µM.

On to `O=P(O)(O)C(Nc1cccc(C(F)(F)F)c1)P(=O)(O)O`, for which the viability at 48 h, 100 µM in data set [1] worked out at 83%. Also, the viability at 100 µM in data set [2] was 62%. In addition, the Activity in data set [3] was 50.3%. The half-inhibitory concentration (IC50) was over 100 µM in data set [4], over 100 µM in data set [5], over 100 µM in data set [6] and 20.8 µM in data set [7].
